Our source for the Activity and IC50 values is ChEMBL document CHEMBL5338787, “Discovery of Novel Bruton's Tyrosine Kinase PROTACs with Enhanced Selectivity and Cellular Efficacy” (J Med Chem, 2023).

Activity calls are given as the source filed them. No cut-off for these calls is given here.

Assay [1] addresses von Hippel-Lindau disease tumor suppressor/Tyrosine-protein kinase BTK (Homo sapiens) (UniProt Q06187+P40337). In words: PROTAC activity at BTK/VHL protein protein interaction in human Ramos cell assessed as degradation of BTK incubated less than 3000 nM for 17 hrs measured by Western blot analysis. In general terms: A western blot detects proteins with antibodies after separation by electrophoresis.

The subject of another assay is TMD8. The assay can be described thus: Induction of apoptosis in human TMD8 cells measured after 48 hrs by Annexin-V/propidium iodide staining based flow cytometric analysis. The class given is functional, cell-based. The note with it: dose 0.15-3000 nM. The essentials: (§1)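 Cells plated at 2 × 10^6 per well and treated 48 h at 3,000–0.15 nM (3-fold dilutions) or 1% DMSO. Harvested, washed in cold PBS, stained with Annexin V Alexa Fluor 488/propidium iodide, analysed by flow cytometry for % live, apoptotic and necrotic cells. Mean of two independent experiments.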
(A flow cytometer gives signals particle by particle.)

The nature of assay [2]: Cytotoxicity against human MINO cells incubated for 48 hrs by celltitre glo 2.0 assay. The class given is functional, cell-based.
The test system of the next assay is MINO. The assay can be described thus: Induction of apoptosis in human MINO cells at 0.15 to 3000 nM for 48 hrs by Annexin-V/propidium iodide staining based flow cytometric analysis. The assay is classed as functional, cell-based. The conditions noted are these: dose 0.15-3000 nM. The method in brief: as §1

By IC50 is commonly meant the point on the concentration scale where inhibition reaches its midpoint. A lower IC50 goes with inhibition by little substance.

Chain of von Hippel-Lindau disease tumor suppressor/Tyrosine-protein kinase BTK (Homo sapiens) (P40337 whole entry partner): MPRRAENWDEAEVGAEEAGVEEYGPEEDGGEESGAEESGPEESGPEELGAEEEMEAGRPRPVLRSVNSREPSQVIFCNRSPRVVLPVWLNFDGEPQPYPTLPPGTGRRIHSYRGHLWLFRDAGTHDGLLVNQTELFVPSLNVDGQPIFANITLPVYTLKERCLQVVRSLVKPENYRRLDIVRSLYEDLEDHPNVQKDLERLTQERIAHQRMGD
Chain of von Hippel-Lindau disease tumor suppressor/Tyrosine-protein kinase BTK (Homo sapiens) (Q06187 2-659 limits assumed): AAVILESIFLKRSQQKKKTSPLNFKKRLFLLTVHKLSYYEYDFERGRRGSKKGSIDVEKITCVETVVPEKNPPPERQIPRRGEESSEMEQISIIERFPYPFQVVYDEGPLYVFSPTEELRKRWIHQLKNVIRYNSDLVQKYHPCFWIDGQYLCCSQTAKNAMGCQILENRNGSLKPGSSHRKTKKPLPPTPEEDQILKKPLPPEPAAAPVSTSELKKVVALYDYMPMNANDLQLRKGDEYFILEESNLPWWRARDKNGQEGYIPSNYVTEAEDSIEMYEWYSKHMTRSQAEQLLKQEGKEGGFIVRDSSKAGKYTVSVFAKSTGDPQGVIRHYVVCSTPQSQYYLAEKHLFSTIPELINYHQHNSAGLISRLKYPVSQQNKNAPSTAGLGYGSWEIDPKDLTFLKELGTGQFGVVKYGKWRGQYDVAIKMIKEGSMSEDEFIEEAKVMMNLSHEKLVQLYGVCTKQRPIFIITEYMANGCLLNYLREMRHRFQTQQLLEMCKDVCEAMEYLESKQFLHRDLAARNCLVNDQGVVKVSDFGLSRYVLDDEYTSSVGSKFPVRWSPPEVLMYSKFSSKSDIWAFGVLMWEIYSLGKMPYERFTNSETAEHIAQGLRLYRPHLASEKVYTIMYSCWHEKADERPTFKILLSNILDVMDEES

Regarding `Cc1ncsc1-c1ccc(CNC(=O)[C@@H]2C[C@@H](O)CN2C(=O)[C@@H](NC(=O)COCCOCCCCCCC(=O)N2CCN(c3ccc(Nc4cc(-c5ccnc(N6CCn7c(cc8c7CC(C)(C)C8)C6=O)c5CO)cn(C)c4=O)nc3)[C@@H](C)C2)C(C)(C)C)cc1`, in assay [1], the result was inactive.

Turning to `C[C@H]1CN(C2COC2)CCN1c1ccc(Nc2cc(-c3ccnc(N4CCn5c(cc6c5CC(C)(C)C6)C4=O)c3CO)cn(C)c2=O)nc1` [FENEBRUTINIB], the Activity entry with TMD8 is “Dose-Dependent Effect”. The same compound gave an IC50 in assay [2] of 7.8 nM. Further, in the assay with MINO, the outcome was inactive.
